Data set [1] in a line: Selectivity index, ratio of IC50 for African green monkey Vero cells to IC50 for chloroquine-sensitive Plasmodium falciparum D6. Format: toxicity. The conditions noted are these: read-out: Ratio IC50. In short, it runs like this: (§1)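 Selectivity index is the ratio of the VERO cytotoxicity IC50 to the antiplasmodial IC50 for the strain named. VERO cells were tested up to a highest concentration of 9 µM.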

Data set [2] concerns Vero. Description: Cytotoxicity against African green monkey Vero cells up to 9 uM. Format: cell-based. The following applies: chlorocebus sabaeus.
The test system of data set [3] is Plasmodium falciparum. As to the kind of experiment: Antiplasmodial activity against chloroquine-resistant Plasmodium falciparum W2 infected in red blood cells after 72 hrs by Malstat reagent based LDH assay. Type of data set: functional, cell-based. The following applies: W2, 72 h.
Data set [4] has as its system Plasmodium falciparum. Description: Antiplasmodial activity against chloroquine-sensitive Plasmodium falciparum D6 infected in red blood cells after 72 hrs by Malstat reagent based LDH assay. Format: functional, cell-based. The conditions noted are these: D6, 72 h.
A short description of data set [5]: Selectivity index, ratio of IC50 for African green monkey Vero cells to IC50 for chloroquine-resistant Plasmodium falciparum W2. The conditions noted are these: read-out: Ratio IC50. Format: toxicity. In short, it runs like this: as §1
The test system of data set [6] is Plasmodium falciparum. Description: Potency index, ratio of chloroquine IC50 to compound IC50 for chloroquine-resistant Plasmodium falciparum W2. Type of data set: functional.
The test system of data set [7] is Vero. Description: Cytotoxicity against African green monkey Vero cells. The conditions noted are these: chlorocebus sabaeus. Format: cell-based. In short, it runs like this: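 VERO (mammalian) cells were exposed to compounds up to a highest tested concentration of 9 µM. Cytotoxicity was expressed as IC50.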
Data set [8] concerns Heme. Description: Binding affinity to monomeric heme (unknown origin) assessed as decrease in intensity of soret band at 0.5 to 70 uM at pH 5.4 and 7.4 by titration based UV-vis spectrophotometric analysis. In short, it runs like this:
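Hemin stock (1.0 mM in DMSO, kept at 4 °C in the dark) is diluted daily to 10 µM monomeric heme in 0.02 M HEPES pH 7.4 or 0.02 M MES pH 5.4. Drug comes from a 1.0 mM DMSO stock and is titrated at 0.5–70 µM. After each addition the sample is mixed and the Soret band at 402 nm is read.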

Data set [9] concerns Heme. As to the kind of experiment: Binding affinity to monomeric heme (unknown origin) assessed as mole fraction of compound required to show 1:1 stoichiometry for heme-compound complex at pH 5.4 to 7.4 by Job's plot method. Put shortly:
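Binding stoichiometry with monomeric heme is found by Job's continuous variation. Total drug plus heme is held at 10 µM, at pH 7.4 (HEPES) and at pH 5.4 (MES), with heme from a DMSO hemin stock. Absorbance is plotted against drug mole fraction.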

The test system of data set [10] is mu-oxodimeric heme. As to the kind of experiment: Binding affinity to mu-oxodimeric heme (unknown origin) in aqueous NaOH solution at 0.5 to 70 uM at pH 5.8 by titration-based UV-vis spectrophotometric analysis. Put shortly:
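µ-Oxodimeric heme: hemin chloride is dissolved to 1.0 mM in 0.1 M aqueous NaOH with 30 min sonication, then diluted to 10 µM in 20 mM phosphate pH 5.8. Aliquots of a 1.0 mM drug stock are added stepwise (0.5–70 µM), and absorbance at 362 nm is recorded.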

For data set [11], the system named is mu-oxodimeric heme. As to the kind of experiment: Binding affinity to mu-oxodimeric heme (unknown origin) in aqueous NaOH solution assessed as 1:1 stoichiometry for heme-compound complex at 10 uM at pH 5.8 by Job's plot method.

We go through 23 compounds from ChEMBL document CHEMBL4011605, “N-Piperonyl substitution on aminoquinoline-pyrimidine hybrids: Effect on the antiplasmodial potency” (Eur J Med Chem, 2017).

pIC50: −log10 of the molar value. Calls of active or inactive are those of the source. No cut-off for these calls is given here.

Broadly, the pIC50 is the IC50 on a negative log10 scale, so that one unit is a factor of ten. With `Cc1cc(N(CCNc2ccnc3cc(Cl)ccc23)Cc2ccc3c(c2)OCO3)nc(N2CCCC2)n1`, the selectivity ratio in [1] and in [5] was over 243 in each case. The Activity entry in the data set on Vero [2] is “Non-Toxic”. The pIC50 in the data set on Plasmodium falciparum [3] was 7.00; with Plasmodium falciparum [4], 7.40.

Turning to `Cc1cc(N(CCCNc2ccnc3cc(Cl)ccc23)Cc2ccc3c(c2)OCO3)nc(Cl)n1`, the selectivity ratio in data set [1] was over 20.9; in data set [5], over 8.4. In addition, in the data set with Vero [2], the Activity result is reported as “Non-Toxic”. Moreover, the results for the pIC50 with Plasmodium falciparum [3] and with Plasmodium falciparum [4] were 5.94 and 6.34, respectively.

With `Clc1ccc2c(NCCNCc3ccc4c(c3)OCO4)ccnc2c1`, the figures for the selectivity ratio in [1] and in [5] were over 243 and over 54.3, respectively. The Activity result with Vero [2] is “Non-Toxic”. For the same compound, the pIC50 with Plasmodium falciparum [3] was 7.30; in the data set on Plasmodium falciparum [4] it was 7.52. Besides, the “Ratio IC50” value with Plasmodium falciparum [6] came to 8.

Turning to `CCN1CCN(c2cc(C)nc(N(CCCNc3ccnc4cc(Cl)ccc34)Cc3ccc4c(c3)OCO4)n2)CC1`, the selectivity ratio was over 71.1 in data set [1] and over 37.9 in data set [5]. Further, the Activity result in the data set with Vero [2] was “Non-Toxic”. The values for the pIC50 with Plasmodium falciparum [3] and in the data set on Plasmodium falciparum [4] were 6.66 and 6.92, respectively. In addition, the “Ratio IC50” value with Plasmodium falciparum [6] is given as 2 - 5.

On to `Cc1cc(N(CCNc2ccnc3cc(Cl)ccc23)Cc2ccc3c(c2)OCO3)nc(Cl)n1`, for which the results for the selectivity ratio in [1] and in data set [5] were over 16.8 and over 12.3, respectively. Moreover, in the data set with Vero [2], the Activity result was “Non-Toxic”. The figures for the pIC50 in the data set with Plasmodium falciparum [3] and in the data set on Plasmodium falciparum [4] were 6.11 and 6.23, respectively.

On to `Cc1cc(N(CCCNc2ccnc3cc(Cl)ccc23)Cc2ccc3c(c2)OCO3)nc(N2CCCCC2)n1`, for which the selectivity ratio in data set [1] was over 59.8; in data set [5] it was over 8.8. In addition, the Activity result in the data set with Vero [2] is “Non-Toxic”. The values for the pIC50 in the data set with Plasmodium falciparum [3] and in the data set on Plasmodium falciparum [4] were 6.00 and 6.82, respectively.

With `Cc1cc(N(CCNc2ccnc3cc(Cl)ccc23)Cc2ccc3c(c2)OCO3)nc(N2CCOCC2)n1`, the selectivity ratio in data set [1] is over 243; in data set [5], over 66.8. Besides, the Activity result with Vero [2] is on record as “Non-Toxic”. Also, the figures for the pIC50 with Plasmodium falciparum [3] and in the data set with Plasmodium falciparum [4] were 6.66 and 7.30, respectively. Moreover, in the data set on Plasmodium falciparum [6], the “Ratio IC50” value is reported as 2 - 5.

As to `Cc1cc(N2CCCCC2)nc(N(CCNc2ccnc3cc(Cl)ccc23)Cc2ccc3c(c2)OCO3)n1`, the selectivity ratio in [1] was over 53.6; in [5], over 15.9. Also, the Activity result in the data set on Vero [2] is “Non-Toxic”. Moreover, the pIC50 was over 6.37 with Plasmodium falciparum [3] and 6.77 in the data set with Plasmodium falciparum [4].

With `Cc1cc(N(CCCNc2ccnc3cc(Cl)ccc23)Cc2ccc3c(c2)OCO3)nc(N2CCOCC2)n1`, the selectivity ratio in data set [1] is over 60; in [5] it was over 9.5. Also, in the data set with Vero [2], the Activity entry is given as “Non-Toxic”. The pIC50 in the data set with Plasmodium falciparum [3] was 6.04; in the data set on Plasmodium falciparum [4] it was 6.82.

In the case of `Cc1cc(Cl)nc(N(CCNc2ccnc3cc(Cl)ccc23)Cc2ccc3c(c2)OCO3)n1`, the selectivity ratio in [1] is over 20.5; in data set [5] it was over 9.8. Also, the Activity result in the data set on Vero [2] is given as “Non-Toxic”. For the same compound, the pIC50 in the data set with Plasmodium falciparum [3] is 6.00; in the data set with Plasmodium falciparum [4], 6.32.

Turning to `Cc1cc(N2CCCC2)nc(N(CCNc2ccnc3cc(Cl)ccc23)Cc2ccc3c(c2)OCO3)n1`, the selectivity ratio was over 59.2 in data set [1] and over 9.8 in data set [5]. In the data set on Vero [2], the Activity entry is recorded as “Non-Toxic”. Further, the pIC50 with Plasmodium falciparum [3] was 6.03; in the data set with Plasmodium falciparum [4], 6.82.

In the case of `Cc1cc(Cl)nc(N(CCCNc2ccnc3cc(Cl)ccc23)Cc2ccc3c(c2)OCO3)n1`, the selectivity ratio in [1] was over 8.6; in data set [5] it was over 1.9. Further, the Activity entry in the data set with Vero [2] is on record as “Non-Toxic”. Besides, the pIC50 was 5.29 in the data set on Plasmodium falciparum [3] and 5.95 in the data set with Plasmodium falciparum [4].

For the compound `Clc1ccc2c(NCCCNCc3ccc4c(c3)OCO4)ccnc2c1`, the figures for the selectivity ratio in [1] and in [5] were over 243 and over 84.5, respectively. Further, the Activity entry in the data set with Vero [2] is reported as “Non-Toxic”. Besides, the pIC50 is 7.00 in the data set on Plasmodium falciparum [3] and 7.40 with Plasmodium falciparum [4]. Further, the “Ratio IC50” value in the data set with Plasmodium falciparum [6] is 2 - 5.

Consider `CCN(CC)CCCC(C)Nc1ccnc2cc(Cl)ccc12` (stereo not drawn) [CHLOROQUINE], for which the Activity result in the data set with Vero [2] is recorded as “Non-Toxic”.

On to `CCN1CCN(c2cc(C)nc(N(CCNc3ccnc4cc(Cl)ccc34)Cc3ccc4c(c3)OCO4)n2)CC1`, for which the figures for the selectivity ratio in data set [1] and in data set [5] were over 239 and over 60.4, respectively. Also, the Activity result in the data set with Vero [2] was “Non-Toxic”. The pIC50 in the data set with Plasmodium falciparum [3] is 6.85; in the data set with Plasmodium falciparum [4], 7.52. Moreover, the “Ratio IC50” value in the data set with Plasmodium falciparum [6] is reported as 2 - 5.

For the compound `Cc1cc(N(CCNc2ccnc3cc(Cl)ccc23)Cc2ccc3c(c2)OCO3)nc(N2CCCCC2)n1`, the selectivity ratio is over 174 in data set [1] and over 30.5 in [5]. Besides, the Activity result in the data set on Vero [2] was “Non-Toxic”. For the same compound, the pIC50 is 6.54 with Plasmodium falciparum [3] and 7.30 in the data set on Plasmodium falciparum [4].

For the compound `Cc1cc(N(CCCNc2ccnc3cc(Cl)ccc23)Cc2ccc3c(c2)OCO3)nc(N2CCCC2)n1`, the selectivity ratio is over 192 in data set [1] and over 96.9 in data set [5]. The Activity result in the data set with Vero [2] was “Non-Toxic”. The pIC50 is 7.05 in the data set with Plasmodium falciparum [3] and 7.30 with Plasmodium falciparum [4]. For the same compound, the “Ratio IC50” value with Plasmodium falciparum [6] is 2 - 5.

For `Cc1cc(N2CCOCC2)nc(N(CCCNc2ccnc3cc(Cl)ccc23)Cc2ccc3c(c2)OCO3)n1`, the selectivity ratio in data set [1] is 67; in [5], 9.4. In addition, the pIC50 is 6.03 in the data set with Plasmodium falciparum [3], 5.06 with Vero [7] and 6.89 in the data set on Plasmodium falciparum [4].

Turning to `Cc1cc(N2CCCCC2)nc(N(CCCNc2ccnc3cc(Cl)ccc23)Cc2ccc3c(c2)OCO3)n1`, the selectivity ratio in data set [1] was over 57.2; in [5], over 24.2. The Activity result with Vero [2] is “Non-Toxic”. The pIC50 is 6.44 with Plasmodium falciparum [3] and 6.82 in the data set on Plasmodium falciparum [4].

Consider `CCN1CCN(c2nc(C)cc(N(CCCNc3ccnc4cc(Cl)ccc34)Cc3ccc4c(c3)OCO4)n2)CC1`, for which the selectivity ratio was over 194 in data set [1] and over 47.6 in data set [5]. Also, in the data set on Vero [2], the Activity result is “Non-Toxic”. Further, the pIC50 with Plasmodium falciparum [3] is 6.77; in the data set on Plasmodium falciparum [4], 7.40. Moreover, in the data set with Plasmodium falciparum [6], the “Ratio IC50” value is reported as 2 - 5.

In the case of `Cc1cc(N2CCCC2)nc(N(CCCNc2ccnc3cc(Cl)ccc23)Cc2ccc3c(c2)OCO3)n1`, the figures for the selectivity ratio in data set [1] and in [5] were over 76.7 and over 15.1, respectively. In the data set with Vero [2], the Activity entry is on record as “Non-Toxic”. Further, the pIC50 in the data set with Plasmodium falciparum [3] is 6.23; in the data set with Plasmodium falciparum [4], 6.92.

`CCN1CCN(c2nc(C)cc(N(CCNc3ccnc4cc(Cl)ccc34)Cc3ccc4c(c3)OCO4)n2)CC1`: the outcome in the data set with Heme [8], with mu-oxodimeric heme [10] and in the data set with mu-oxodimeric heme [11] was Active. The selectivity ratio in [1] was over 243; in data set [5] it was over 60.4. The Activity entry was “Non-Toxic” with Vero [2] and 0.5 molar ratio in the data set with Heme [9]. Further, the pIC50 was 7.30 in the data set on Plasmodium falciparum [3] and 7.70 in the data set on Plasmodium falciparum [4]. For the same compound, in the data set on Plasmodium falciparum [6], the “Ratio IC50” value is 8.

In the case of `Cc1cc(N2CCOCC2)nc(N(CCNc2ccnc3cc(Cl)ccc23)Cc2ccc3c(c2)OCO3)n1`, the selectivity ratio in [1] was found to be 51.4; in data set [5], 8.5. Besides, the pIC50 in the data set on Plasmodium falciparum [3] was 6.09; with Vero [7], 5.16; in the data set on Plasmodium falciparum [4] it was 6.89.
